# Data reported in ChEMBL document CHEMBL1777749, “4-Aminothiazolyl analogs of GE2270 A: design, synthesis and evaluation of imidazole analogs” (2011).
# How the values were obtained:
# Assay type in all cases: functional
# Enterococcus faecalis = assay: Antimicrobial activity against Enterococcus faecalis ATCC 29212 by CLSI method
# Enterococcus faecium = assay: Antimicrobial activity against Enterococcus faecium 7130724 by CLSI method
# Staphylococcus aureus = assay: Antimicrobial activity against methicillin-resistant Staphylococcus aureus clinical isolate obtained from pharyngeal smear by CLSI method
# Summary of the method: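 MIC by dilution susceptibility testing per CLSI M07-A8, for bacteria that grow aerobically. Strain: MRSA clinical isolate AKH Vienna A4.018, from a pharyngeal smear. Tested compounds were >95% pure by LCUV, LCMS and ¹H NMR.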
# Escherichia coli = assay: Inhibition of protein synthesis in Escherichia coli S30 extract at 2 uM by luciferase assay relative to control
# Streptococcus pyogenes = assay: Antimicrobial activity against Streptococcus pyogenes ATCC BAA-595 by CLSI method
smiles,measurement,setting,value
CNC(=O)C[C@@H]1NC(=O)c2csc(n2)-c2ccc(-c3nc(C4=N[C@H](C(=O)N5CCC[C@H]5C(N)=O)CO4)cs3)nc2-c2csc(n2)-c2csc(n2)[C@H]([C@@H](O)c2ccccc2)NC(=O)CNC(=O)c2nc(sc2COC)[C@H](C(C)C)NC(=O)c2nc1sc2C,MIC,Enterococcus faecalis,0.5 µg/mL
same,MIC,Enterococcus faecium,0.25 µg/mL
same,MIC,Staphylococcus aureus,0.25 µg/mL
same,inhibition at 2 µM,Escherichia coli,61%
same,MIC,Streptococcus pyogenes,1 µg/mL
CNC(=O)C[C@@H]1NC(=O)c2csc(n2)-c2ccc(-c3nc(-n4cnc(C(=O)NCC(=O)O)c4)cs3)nc2-c2csc(n2)-c2csc(n2)[C@H]([C@@H](O)c2ccccc2)NC(=O)CNC(=O)c2nc(sc2COC)[C@H](C(C)C)NC(=O)c2nc1sc2C,MIC,Enterococcus faecalis,8 µg/mL
same,MIC,Enterococcus faecium,32 µg/mL
same,MIC,Staphylococcus aureus,4 µg/mL
same,inhibition at 2 µM,Escherichia coli,64%
same,MIC,Streptococcus pyogenes,> 32 µg/mL
CNC(=O)C[C@@H]1NC(=O)c2csc(n2)-c2ccc(-c3nc(-n4cnc(C(=O)O)c4)cs3)nc2-c2csc(n2)-c2csc(n2)[C@H]([C@@H](O)c2ccccc2)NC(=O)CNC(=O)c2nc(sc2COC)[C@H](C(C)C)NC(=O)c2nc1sc2C,MIC,Enterococcus faecalis,4 µg/mL
same,MIC,Enterococcus faecium,> 32 µg/mL
same,MIC,Staphylococcus aureus,4 µg/mL
same,inhibition at 2 µM,Escherichia coli,0%
same,MIC,Streptococcus pyogenes,> 32 µg/mL
CNC(=O)C[C@@H]1NC(=O)c2csc(n2)-c2ccc(-c3nc(-n4cnc(C(=O)N5CCC[C@H]5C(=O)O)c4)cs3)nc2-c2csc(n2)-c2csc(n2)[C@H]([C@@H](O)c2ccccc2)NC(=O)CNC(=O)c2nc(sc2COC)[C@H](C(C)C)NC(=O)c2nc1sc2C,MIC,Enterococcus faecalis,8 µg/mL
same,MIC,Enterococcus faecium,> 32 µg/mL
same,MIC,Staphylococcus aureus,8 µg/mL
same,inhibition at 2 µM,Escherichia coli,53%
same,MIC,Streptococcus pyogenes,> 32 µg/mL
